Assay results taken from ChEMBL document CHEMBL3352209, “Chroman-4-one- and chromone-based sirtuin 2 inhibitors with antiproliferative properties in cancer cells” (J Med Chem, 2014).
Each block holds one compound with its values, some of them ahead of it. The source made the active and inactive calls. No cut-off for these calls is given here.

Tests used:
[1] = molecular target: T1, NAD-dependent protein deacetylase sirtuin-2 (Homo sapiens) (UniProt Q8IXJ6); assay: Inhibition of sirtuin-2 (unknown origin) by SIRTainty assay in presence of NAD+; conditions: concentration not given here
T1 sequence (whole entry): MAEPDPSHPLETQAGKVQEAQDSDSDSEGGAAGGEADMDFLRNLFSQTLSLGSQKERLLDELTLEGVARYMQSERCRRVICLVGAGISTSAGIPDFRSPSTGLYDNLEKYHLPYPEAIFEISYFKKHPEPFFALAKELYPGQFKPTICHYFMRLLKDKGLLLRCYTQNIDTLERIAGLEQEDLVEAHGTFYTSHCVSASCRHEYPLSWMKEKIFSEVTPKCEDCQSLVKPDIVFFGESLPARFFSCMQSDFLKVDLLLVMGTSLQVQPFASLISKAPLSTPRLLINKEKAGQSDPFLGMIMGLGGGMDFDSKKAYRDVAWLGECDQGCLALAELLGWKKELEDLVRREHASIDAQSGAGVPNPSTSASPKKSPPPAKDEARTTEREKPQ
Summary of the method: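 SIRT2 run in the SIRTainty kit, which uses nicotinamidase to detect nicotinamide released from NAD+, with and without NAD+. Fluorescence ex 405/em 460 nm, given as percent inhibition of the NAD+-dependent signal.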

[2] = molecular target: T1, NAD-dependent protein deacetylase sirtuin-2 (Homo sapiens); assay: Inhibition of recombinant GST-tagged sirtuin-2 (unknown origin) using KI179 as substrate at 200 uM after 1 hr by fluorescence assay
Summary of the method: (§1)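 Recombinant GST-SIRT2 with Fluor de Lys KI179 acetyl-peptide at 0.7 Km (Km 198 μM) and NAD+ at 0.9 Km in HDAC buffer with 1 mg/mL BSA. Compound in DMSO (5% v/v) preincubated 5 min at room temperature, enzyme added, 1 h at 37 °C; developer plus 2 mM nicotinamide 45 min at 37 °C; fluorescence ex 370/em 460 nm. Single-point inhibition at 200 μM, n = 3; IC50 with 95% CI where inhibition >80%.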

[3] = molecular target: T2, NAD-dependent protein deacetylase sirtuin-2 (Homo sapiens, UniProt Q8IXJ6); assay: Inhibition of recombinant GST-tagged sirtuin-2 (unknown origin) using KI179 as substrate after 1 hr by fluorescence assay; summary of the method: as §1
T2 sequence (Q8IXJ6 whole entry): T1 sequence (whole entry)

[4] = molecular target: T1, NAD-dependent protein deacetylase sirtuin-2 (Homo sapiens); assay: Inhibition of SIRT2 in human MCF7 cells assessed as alpha-tubulin acetylation after 6 to 18 hrs by Western blotting analysis; format: cell-based
Summary of the method: (§2)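 MCF-7 cells seeded 10⁵/well, dosed 24 h later with compound plus 40 nM Trichostatin A, or 0.5% DMSO, for 6 or 18 h. Lysates separated by SDS-PAGE and blotted with acetylated α-tubulin and total α-tubulin mouse monoclonals, HRP anti-mouse and ECL detection; mean ± SEM of three independent experiments.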

[5] = test system: MCF7; assay: Antiproliferative activity against human MCF7 cells at >=50 uM after 48 hrs by sulforhodamine B assay; format: functional, cell-based
[6] = test system: A549; assay: Induction of apoptosis in human A549 cells at 50 uM after 18 hrs by propidium iodide staining-based flow cytometry; format: functional, cell-based
[7] = test system: MCF7; assay: Antiproliferative activity against human MCF7 cells at 1 to 100 uM after 72 hrs by sulforhodamine B assay; format: functional, cell-based
Summary of the method: (§3)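 A549 and MCF-7 cells (DMEM, 10% FCS, penicillin/streptomycin, 37 °C, 5% CO2) seeded 3000 cells/well 24 h before dosing; 0–100 μM compound or 0.5% DMSO vehicle for 48 h (A549) or 72 h (MCF-7). Growth read by sulforhodamine B staining; mean ± SEM of two to three independent experiments; ANOVA with Tukey test.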

[8] = test system: MCF7; assay: Cell cycle arrest in human MCF7 cells assessed as accumulation at G1/G0 phase at 50 uM after 18 hrs by propidium iodide staining-based flow cytometry; format: functional
Summary of the method: (§4)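 A549 or MCF-7 cells seeded 0.6 × 10⁶/well 6 h before exposure to compound or 0.5% DMSO vehicle for 18 h. DNA content measured by propidium iodide staining and flow cytometry, giving percent of cells in G1/G0, S and G2/M; mean ± SEM of two to four independent experiments; one-way ANOVA with Tukey test.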

[9] = test system: MCF7; assay: Induction of apoptosis in human MCF7 cells at 50 uM after 18 hrs by propidium iodide staining-based flow cytometry; format: functional, cell-based
[10] = test system: MCF7; assay: Antiproliferative activity against human MCF7 cells at 10 uM after 72 hrs by sulforhodamine B assay
[11] = test system: A549; assay: Antiproliferative activity against human A549 cells at 10 uM after 48 hrs by sulforhodamine B assay; format: functional, cell-based
[12] = test system: A549; assay: Antiproliferative activity against human A549 cells at >=50 uM after 48 hrs by sulforhodamine B assay; format: functional, cell-based
[13] = test system: MCF7; assay: Cytotoxicity against human MCF7 cells at 100 uM after 18 hrs; format: cell-based; conditions: mcf7, 18 h
[14] = test system: A549; assay: Cell cycle arrest in human A549 cells assessed as accumulation at G1/G0 phase at 50 uM after 18 hrs by propidium iodide staining-based flow cytometry; format: functional; summary of the method: as §4
[15] = molecular target: T1, NAD-dependent protein deacetylase sirtuin-2 (Homo sapiens); conditions: MCF7, 25 to 100 uM
[16] = test system: A549; assay: Antiproliferative activity against human A549 cells at 1 to 100 uM after 48 hrs by sulforhodamine B assay; format: functional, cell-based; summary of the method: as §3
[17] = test system: MCF7; assay: Induction of apoptosis in human MCF7 cells at 100 uM after 18 hrs by propidium iodide staining-based flow cytometry; format: functional, cell-based
[18] = test system: A549; assay: Cell cycle arrest in human A549 cells assessed as reduction in G2 phase at 100 uM after 18 hrs by propidium iodide staining-based flow cytometry; format: functional; summary of the method: as §4
[19] = test system: A549; assay: Cell cycle arrest in human A549 cells assessed as accumulation at G1/G0 phase at 100 uM after 18 hrs by propidium iodide staining-based flow cytometry; format: functional; summary of the method: as §4
[20] = test system: MCF7; assay: Cell cycle arrest in human MCF7 cells assessed as accumulation at G1/G0 phase at 100 uM after 18 hrs by propidium iodide staining-based flow cytometry; format: functional; summary of the method: as §4
[21] = molecular target: T1, NAD-dependent protein deacetylase sirtuin-2 (Homo sapiens); assay: Inhibition of SIRT2 in human MCF7 cells assessed as alpha-tubulin acetylation at 50 to 100 uM after 18 hrs by Western blotting analysis; format: cell-based; summary of the method: as §2
[22] = test system: A549; assay: Induction of apoptosis in human A549 cells at 100 uM after 18 hrs by propidium iodide staining-based flow cytometry; format: functional, cell-based

Compound: O=C1CC(CCCN2CCOCC2)Oc2c(Br)cc(Cl)cc21 (stereo unspecified)
inhibition [1]: 17%

Compound: CN(C)C(=O)CCCC1CC(=O)c2cc(Cl)cc(Br)c2O1 (stereo unspecified)
inhibition [2]: 53%

Compound: CNC(=O)CCCC1CC(=O)c2cc(Cl)cc(Br)c2O1 (stereo unspecified)
inhibition [2]: 39%

Compound: CCCCCC1CC(=O)c2cc(Br)ccc2O1 (stereo unspecified)
inhibition [2]: 69%

Compound: N#Cc1c(CCc2ccccc2)oc2c(Br)cc(Cl)cc2c1=O
inhibition [2]: 50%

Compound: O=C1CC(CCCN2CCCCC2)Oc2c(Br)cc(Cl)cc21 (stereo unspecified)
inhibition [1]: 40%

Compound: N/C=C1\C(=O)c2cc(Cl)cc(Br)c2OC1CCc1ccccc1 (stereo unspecified)
inhibition [2]: 76%

Compound: Nc1c(CCc2ccccc2)oc2c(Br)cc(Cl)cc2c1=O
inhibition [2]: 79%

Compound: COCCOCC1CC(=O)c2cc(Cl)cc(Br)c2O1 (stereo unspecified)
inhibition [2]: 33%

Compound: COC(=O)CCCC1CC(=O)c2cc(Cl)cc(Br)c2O1 (stereo unspecified)
IC50 [3]: 2 µM
inhibition [2]: 90%

Compound: Cc1noc(CCCC2CC(=O)c3cc(Cl)cc(Br)c3O2)n1 (stereo unspecified)
inhibition [2]: 49%

Compound: CC(=O)Nc1c(CCc2ccccc2)oc2c(Br)cc(Cl)cc2c1=O
IC50 [3]: 28.7 µM
inhibition [2]: 81%

Compound: COC(=O)CCC1CC(=O)c2cc(Cl)cc(Br)c2O1 (stereo unspecified)
IC50 [3]: 9.6 µM
inhibition [2]: 80%

Compound: CNC(=O)CCC1CC(=O)c2cc(Cl)cc(Br)c2O1 (stereo unspecified)
inhibition [2]: 0.2%

Compound: CC(C)NC(=O)CCCC1CC(=O)c2cc(Cl)cc(Br)c2O1 (stereo unspecified)
inhibition [2]: 23%

Compound: O=C(O)CCCC1CC(=O)c2cc(Cl)cc(Br)c2O1 (stereo unspecified)
inhibition [2]: 7.6%

Compound: O=C1CC(CCCCCO)Oc2c(Br)cc(Cl)cc21 (stereo unspecified)
inhibition [2]: 67%

Compound: CCCCCC1CC(=O)c2cc(Br)cc(Cl)c2O1 (stereo unspecified)
IC50 [3]: 1.8 µM
inhibition [2]: 96%

More lines, main results first:

inhibition [2]: 59%
Compound: O=C1CC(CCc2ccc3[nH]c(=O)ccc3c2)Oc2c(Br)cc(Cl)cc21 (stereo unspecified)

inhibition [2]: 39%
Compound: O=C(CCCC1CC(=O)c2cc(Cl)cc(Br)c2O1)NCc1ccccc1 (stereo unspecified)

inhibition [2]: 56%
Compound: O=C1CC(CCc2ccc3ncccc3c2)Oc2c(Br)cc(Cl)cc21 (stereo unspecified)

inhibition [2]: 18%
Compound: O=C1CC(CCCO)Oc2c(Br)cc(Cl)cc21 (stereo unspecified)

inhibition [2]: 73%
Compound: O=C1CC(CCc2ccncc2)Oc2c(Br)cc(Cl)cc21 (stereo unspecified)

inhibition [2]: 6.8%
Compound: O=C(O)CCC1CC(=O)c2cc(Cl)cc(Br)c2O1 (stereo unspecified)

inhibition [2]: 74%
Compound: O=C1CC(CCc2ccccn2)Oc2c(Br)cc(Cl)cc21 (stereo unspecified)

inhibition [4]: Dose-dependent effect
IC50 [3]: 3.7 µM
inhibition [2]: 86%
inhibition [15]: Active
Compound: O=C1CC(CCc2cccnc2)Oc2c(Br)cc(Cl)cc21 (stereo unspecified)
growth inhibition (GI) [5]: Active
Activity [6]: inactive
growth inhibition (GI) [7]: Active
Activity [8]: Active
Activity [9]: inactive
growth inhibition (GI) [10]: Active
growth inhibition (GI) [11]: Active
growth inhibition (GI) [12]: Active
Activity [13]: Toxic
Activity [14]: Active
growth inhibition (GI) [16]: Active

inhibition [4]: Dose-dependent effect
IC50 [3]: 12.2 µM
inhibition [2]: 77%
inhibition [21]: Active
Compound: Cc1noc(CCC2CC(=O)c3cc(Cl)cc(Br)c3O2)n1 (stereo unspecified)
growth inhibition (GI) [7]: Active
Activity [17]: inactive
Activity [18]: Active
Activity [19]: Active
Activity [20]: Active
Activity [22]: inactive
growth inhibition (GI) [16]: Active

inhibition [2]: 52%
Compound: O=C1CC(CCCCO)Oc2c(Br)cc(Cl)cc21 (stereo unspecified)
